≈ marks a conversion by molar mass, not a printed value.
How the values were obtained:
[1] = test system: E. granulosus protoscoleces; experiment: Protoscolicidal; type: cell-based; conditions: Echinococcus granulosus; for IC50: read-out: IC50 protoscolicidal activity; for viability at 25 µg/mL / viability at 50 µg/mL / viability at 75 µg/mL / viability at 100 µg/mL / viability at 125 µg/mL: read-out: viability of protoscoleces
Summary of the method: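 Protoscoleces came from hydatid cysts of naturally infected sheep, settled without centrifugation, washed three times in HBSS, and cultured in RPMI 1640 (12 mM HEPES, glutamine, antibiotics, amphotericin B, 10 % FCS, glucose). Within 10 days, ~500 protoscoleces in 20 ml medium received test compound at 25–125 µg/ml; DMSO control. Viability was scored by motility and 0.1 % trypan blue exclusion in 10 random fields (10X). Triplicate; IC50 by nonlinear regression.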

HepG2 cells = experiment: In-vitro cytotoxicity MTT assay on HepG2 cell line; type: cell-based, human; conditions: 125 μg/ml, third day
Summary of the method: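 HepG2 monolayers in phenol-red-free DMEM with 10 % FCS, penicillin and streptomycin, grown 48 h at 37 °C/5 % CO2 to confluency. Test compound in DMSO at 25, 50, 75, 100, 125 µg; medium-only negative control with matched DMSO. After 48 h at 37 °C, MTT (5 mg/mL) added for 4 h, then DMSO-dissolved formazan read at 570/655 nm. Triplicate; viability relative to untreated cells.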

[2] = test system: protoscoleces and metacestodes of Echinococcus granulosus; conditions: cited from earlier work

| SMILES | IC50 [1] | viability at 25 µg/mL [1] | viability at 50 µg/mL [1] | viability at 75 µg/mL [1] | viability at 100 µg/mL [1] | viability at 125 µg/mL [1] | cell survival rate of HepG2 (HepG2 cells) | antiechinococcal activity [2] |
| --- | --- | --- | --- | --- | --- | --- | --- | --- |
| Cc1ccc(NC(=O)c2cc([N+](=O)[O-])cc([N+](=O)[O-])c2)cc1 [Compound 6, 3,5-dinitro-N-p-tolylbenzamide] | 77 µg/mL (≈ 256 µM) | 72.6% | 66.6% | 53.6% | 43% | 32.3% | 36% |  |
| Cc1ccc(NC(=O)c2cccc3ccccc23)cc1 [Compound 10, N-p-tolyl-1-naphthamide] | 29.5 µg/mL (≈ 113 µM) | 47.3% | 20% | 10.3% | 0% | 0% | 40% |  |
| Cc1ccc(NC(=O)c2ccc(OC(F)(F)F)cc2)cc1 [Compound 16, N-p-tolyl-4-(trifluoromethoxy)benzamide] | 66.5 µg/mL (≈ 225 µM) | 72.6% | 62.6% | 45.3% | 39.6% | 30% | 38% |  |
| CCCCCc1ccc(C(=O)Nc2ccc(C)cc2)cc1 [Compound 18, 4-pentyl-N-p-tolylbenzamide] | 45 µg/mL (≈ 160 µM) | 63.3% | 49.6% | 38.3% | 29% | 21% | approximately 54% |  |
| Cc1ccc(NC(=O)c2c(F)c(F)c(F)c(F)c2F)cc1 [Compound 20, 2,3,4,5,6-pentafluoro-N-p-tolylbenzamide] | 39.5 µg/mL (≈ 131 µM) | 54.3% | 50.6% | 18.3% | 9.6% | 0% | 32% |  |
| CC(=O)Oc1ccccc1C(=O)Nc1ncc([N+](=O)[O-])s1 [Nitazoxanide] |  |  |  |  |  |  |  | potent antiechinococcal activity |
